{"source": "paper PMC10013843", "about": "(Molecular psychiatry, 2022)", "key": {"opioid receptors": {"test_system": "opioid receptors", "conditions": "cited from earlier work"}, "rats [1]": {"test_system": "rats", "assay": "[^18F]-FDG PET brain metabolic mapping", "type": "in vivo, rat", "conditions": "10 mg/kg i.v. infusion in 40 min", "in_short": "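Rats were handling- and arena-habituated and fasted 16 h. Awake in an open field, they received a continuous IV infusion of buffered saline (n = 4) or test compound (10 mg/kg over 40 min, n = 5). Ten min after infusion start, [18F]-FDG (13 MBq) was given IP. Rats were anesthetized 30 min later and brains PET-scanned. SUVR images used whole brain as reference, analysed voxel-wise and by atlas-based ROIs.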"}, "mGluR5": {"biological_target": "mGluR5 (Homo sapiens, UniProt P41594)", "assay": "mGluR functional assay", "type": "biochemical"}, "[2]": {"biological_target": "estrogen receptor alpha (ERα) (Homo sapiens, UniProt P03372)", "assay": "Screening and target deconvolution experiments", "type": "binding"}, "KOR (OPRK1)": {"biological_target": "KOR (OPRK1) (Homo sapiens, UniProt P41145)", "assay": "cAMP BRET", "type": "cell-based", "conditions": "HEK-293 cells, up to a concentration of 1 mM", "in_short": "(§1)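 HEK-293 cells (DMEM, 10% FBS, 37°C/5% CO2) were PEI-transfected with 5 μg untagged MOR, KOR or DOR plus 5 μg CAMYEL cAMP biosensor and used 48 h later. Cells were suspended in DPBS with 100 μM metabisulfite and 5.5 mM glucose and kept 45 min in the dark. Forskolin (10 μM) was added for 5 min, then coelenterazine H (5 μM) for 5 min, then compound. BRET (535/475 nm) was read 5 min later, forskolin-only background subtracted, and expressed as % of each receptor's maximum. Triplicates; 3–6 experiments for EC50/Emax.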"}, "[3]": {"biological_target": "tropomyosin receptor kinase B (TrkB) (Homo sapiens, UniProt Q16620)", "assay": "Screening and target deconvolution experiments", "type": "binding"}, "mice [4]": {"test_system": "mice", "assay": "Forced swimming test", "type": "in vivo, mouse", "conditions": "24 hours after", "in_short": "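Male CD-1 mice (35–40 g, n = 8/condition) received a single IP dose of test compound (1, 3 or 10 mg/kg) or saline 24 h before a 6-min swim under 800 lux. Cylinders were 30 cm high × 20 cm diameter, holding 15 cm of water at 23 ± 1°C. A blinded observer scored immobility from video over the last 4 min.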"}, "MOR (OPRM1)": {"biological_target": "MOR (OPRM1) (Homo sapiens, UniProt P35372)", "assay": "cAMP BRET", "type": "cell-based", "conditions": "HEK-293 cells, up to a concentration of 1 mM", "in_short": "as §1"}, "[^14C]-": {"assay": "[^14C]-", "type": "in vivo, rat", "conditions": "for % of the total radioactivity exposure through 72 hours: plasma; for plasma exposure AUC 0–72h: [^14C]-(2R,6R)-HNK 10 mg/kg i.v.", "in_short": "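Male and female rats received a single bolus IV dose of 14C-labelled test compound (10 mg/kg). Blood and plasma radioactivity was followed from 15 min to 120 h in males and to 72 h in females. […] Whole-body autoradiograms were taken at 30 min and 4 h.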"}, "mGluR2": {"biological_target": "mGluR2 (Homo sapiens, UniProt Q14416)", "assay": "[^3H]LY341495 competition binding, recombinant receptor membranes", "conditions": "membranes expressing human recombinant mGluR2"}, "rats [5]": {"test_system": "rats", "conditions": "i.v. doses up to 160 mg/kg; cited from earlier work"}, "mice [6]": {"test_system": "mice", "assay": "Open-field locomotor activity", "type": "in vivo, mouse", "conditions": "male mice; single 10, 30, 65 mg/kg IP"}, "[7]": {"biological_target": "delta-opioid receptor (DOR; OPRD1) (Homo sapiens, UniProt P41143)", "assay": "cAMP BRET", "type": "cell-based", "conditions": "HEK-293 cells, up to a concentration of 1 mM", "in_short": "as §1"}, "NK1R": {"biological_target": "NK1R (Rattus norvegicus, UniProt P14600)", "assay": "[^3H]-Substance P binding, rat whole brain membrane homogenates"}, "NMDAR": {"test_system": "NMDAR", "conditions": "cited from earlier work"}, "mice [8]": {"test_system": "mice", "conditions": "cited from earlier work"}, "[9]": {"biological_target": "kappa-opioid receptors, KOR (Rattus norvegicus, UniProt P34975)", "assay": "[^3H]U69,593 competition binding, rat brain membranes"}, "HCN1 channel": {"biological_target": "T1, HCN1 channel (Homo sapiens, UniProt O60741)", "T1 sequence (O60741 1-890)": "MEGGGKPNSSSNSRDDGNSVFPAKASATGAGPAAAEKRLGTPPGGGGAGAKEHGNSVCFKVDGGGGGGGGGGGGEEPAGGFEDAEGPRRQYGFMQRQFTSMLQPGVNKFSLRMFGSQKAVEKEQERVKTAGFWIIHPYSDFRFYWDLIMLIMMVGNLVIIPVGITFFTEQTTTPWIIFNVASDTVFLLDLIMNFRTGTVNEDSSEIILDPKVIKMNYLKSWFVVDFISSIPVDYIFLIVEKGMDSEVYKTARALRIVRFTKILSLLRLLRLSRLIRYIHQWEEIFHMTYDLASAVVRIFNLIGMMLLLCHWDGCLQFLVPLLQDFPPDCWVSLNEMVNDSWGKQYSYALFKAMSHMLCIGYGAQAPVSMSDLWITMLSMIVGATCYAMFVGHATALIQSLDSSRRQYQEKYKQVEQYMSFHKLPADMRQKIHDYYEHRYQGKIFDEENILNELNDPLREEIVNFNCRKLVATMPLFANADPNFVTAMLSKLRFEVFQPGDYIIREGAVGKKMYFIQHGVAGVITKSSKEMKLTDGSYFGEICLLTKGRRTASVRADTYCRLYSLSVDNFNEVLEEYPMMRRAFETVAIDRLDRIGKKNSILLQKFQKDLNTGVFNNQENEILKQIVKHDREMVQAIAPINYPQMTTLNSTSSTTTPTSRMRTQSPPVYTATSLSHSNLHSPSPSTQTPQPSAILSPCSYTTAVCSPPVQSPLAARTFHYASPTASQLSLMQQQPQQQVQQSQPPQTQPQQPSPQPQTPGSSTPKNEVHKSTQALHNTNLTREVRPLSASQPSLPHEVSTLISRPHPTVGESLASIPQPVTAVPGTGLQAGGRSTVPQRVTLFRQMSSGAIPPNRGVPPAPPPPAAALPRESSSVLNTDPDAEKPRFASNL", "assay": "HCN1 channel functional interaction", "type": "biochemical"}, "sigma-1 receptors": {"biological_target": "sigma-1 receptors (Rattus norvegicus, UniProt Q9R0C9)", "assay": "[^3H]-pentazocine competition binding, rat brain membranes"}}}
{"compound": "N[C@@]1(c2ccccc2Cl)CCC[C@@H](O)C1=O", "note": "[(2R,6R)-HNK, (2R,6R)-hydroxynorketamine]", "values": [{"measurement": "functional properties at opioid receptors", "setting": "opioid receptors", "result": "inverse agonist properties"}, {"measurement": "metabolic activity in the PFC", "setting": "rats [1]", "result": "did not see any metabolic activity"}, {"measurement": "regional metabolic connectivity profile", "setting": "rats [1]", "result": "closely resembled the saline condition"}, {"measurement": "brain metabolic activity ([^18F]-FDG uptake), voxel-wise analysis", "setting": "rats [1]; insula, nucleus accumbens, globus pallidus, thalamus, cortices, cerebellum", "result": "mild but significant increase"}, {"measurement": "FDG uptake in the nucleus accumbens, ROI-based", "setting": "rats [1]; vs saline", "result": "~ 10 % increase"}, {"measurement": "effect in functional assay at mGluR5", "setting": "mGluR5", "result": "no effects"}, {"measurement": "interaction with ERα", "setting": "[2]", "result": "failed to interact"}, {"measurement": "cAMP response (inhibition of cAMP accumulation)", "setting": "KOR (OPRK1)", "result": "did not induce any cAMP response"}, {"measurement": "interaction with TrkB", "setting": "[3]", "result": "failed to interact"}, {"measurement": "immobility time in forced swimming test, difference from vehicle", "setting": "mice [4]; 1 mg/kg IP", "result": "but not 1 mg/kg"}, {"measurement": "immobility time in forced swimming test", "setting": "mice [4]; 3 or 10 mg/kg IP, single administration", "result": "reduced immobility time"}, {"measurement": "cAMP response (inhibition of cAMP accumulation)", "setting": "MOR (OPRM1)", "result": "did not induce any cAMP response"}, {"measurement": "% of the total radioactivity exposure through 72 hours", "setting": "[^14C]-; female rats", "result": 26.7, "unit": "%"}, {"measurement": "plasma exposure AUC 0–72h", "setting": "[^14C]-; female rats", "result": 7090, "unit": "ng eq·h/g"}, {"measurement": "% of the total radioactivity exposure through 72 hours", "setting": "[^14C]-; male rats", "result": 21.6, "unit": "%"}, {"measurement": "plasma exposure AUC 0–72h", "setting": "[^14C]-; male rats", "result": 5330, "unit": "ng eq·h/g"}, {"measurement": "displacement of [^3H]LY341475", "setting": "mGluR2", "result": "failed to displace"}, {"measurement": "NMDAR-associated neurotoxicity", "setting": "rats [5]", "result": "does not produce NMDAR-associated neurotoxicity"}, {"measurement": "locomotor activity, acute", "setting": "mice [6]", "result": "did not alter locomotor activity"}, {"measurement": "cAMP response (inhibition of cAMP accumulation)", "setting": "[7]", "result": "did not induce any cAMP response"}, {"measurement": "[^3H]-Substance P binding", "setting": "NK1R", "result": "did not alter"}, {"measurement": "effect on NMDAR function", "setting": "NMDAR; 10 μM, cultured hippocampal neurons", "result": "no effect"}, {"measurement": "reduction in synaptic NMDAR currents", "setting": "NMDAR; 50 μM", "result": "~ 40%"}, {"measurement": "pain reduction after naloxone pretreatment", "setting": "mice [8]", "result": "not blocked by naloxone pretreatment"}, {"measurement": "binding to opioid receptors (KOR)", "setting": "[9]; concentrations up to 100 μM", "result": "does not bind"}, {"measurement": "KOR binding, displacement of [^3H]U69,593", "setting": "[9]; rat brain membranes", "result": "failed to displace"}, {"measurement": "interaction with the HCN1 channel", "setting": "HCN1 channel", "result": "neither (2R,6R)-HNK nor ketamine interacted"}, {"measurement": "binding to sigma receptors ([^3H]-pentazocine)", "setting": "sigma-1 receptors", "result": "did not bind"}]}
